Measurements reported in ChEMBL document CHEMBL1275426, “Apoptosis induced by aminoglycosides in LLC-PK1 Cells: comparative study of neomycin, gentamicin, amikacin, and isepamicin using electroporation” (Antimicrob Agents Chemother, 2008).
Calls of active or inactive are those of the source. The rule behind the calls is not given here.

Assays:
Homo sapiens = test: Drug uptake in human at 15 mg/kg; type: ADME, organism-based; set-up: dose 15 mg/kg; conditions: in vivo
LLC-PK1 [1] = test: Induction of apoptosis in pig LLC-PK1 cells at 0.064 mM after 24 hrs electoporated in presence of compound; type: functional, cell-based; conditions: Sus scrofa
Summary of the method: (§1)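 LLC-PK1 cells were electroporated with or without aminoglycoside at increasing concentrations, up to 0.384 mM, present during the pulse. Cells were then returned to aminoglycoside-free medium. Apoptotic nuclei were enumerated 24 h later. Values are mean ± SD, n = 3, by two-tailed ANOVA against controls.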

LLC-PK1 [2] = test: Induction of apoptosis in pig LLC-PK1 cells measured at 0 to 3 mM after 2 days by DAPI staining; type: functional, cell-based; conditions: Sus scrofa
Summary of the method: (§2)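 LLC-PK1 cells were incubated for 48 h over a concentration series: 0 to 3 mM, or 3 to 9 mM. Apoptotic nuclei were scored as a percentage by DAPI staining under the microscope. Values are mean ± SD, n = 3, by two-tailed ANOVA against drug-free cells.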

LLC-PK1 [3] = test: Induction of apoptosis in pig LLC-PK1 cells at 2 mM by DAPI staining; type: functional, cell-based; conditions: Sus scrofa, TDE = time-dependent effect
Summary of the method: (§3)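 LLC-PK1 cells were incubated without drug or with 2 mM or 6 mM aminoglycoside for up to 3 days. Nuclei were stained with DAPI, and the percentage of apoptotic nuclei was counted by microscopy. Camptothecin at 14.3 μM served as positive control. Values are mean ± SD, n = 3, by two-tailed ANOVA against matched controls.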

LLC-PK1 [4] = test: Induction of apoptosis in pig LLC-PK1 cells assessed as caspase 3 activity at 2 mM after 1 day […]; type: functional, cell-based; conditions: Sus scrofa
Summary of the method: (§4)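 Renal LLC-PK1 cells were incubated up to 3 days with 2 mM drug in continuous exposure. Caspase 3 activity was measured with the fluorogenic substrate N-acetyl-Asp-Glu-Val-Asp-7-amido-4-methylcoumarin and expressed as % of matched untreated controls. The positive control was camptothecin at 14.3 μM. Values are mean ± SD, n = 3, by two-tailed ANOVA against matched controls.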

LLC-PK1 [5] = test: Induction of apoptosis in pig LLC-PK1 cells at 0.1mM after 24 hrs electoporated in presence of compound; type: functional, cell-based; conditions: Sus scrofa; summary of the method: as §1
LLC-PK1 [6] = test: Induction of apoptosis in pig LLC-PK1 cells assessed as caspase 3 activity at 2 mM after 2 days […]; type: functional, cell-based; conditions: Sus scrofa; summary of the method: as §4
LLC-PK1 [7] = test: Induction of apoptosis in pig LLC-PK1 cells at 6 mM after 2 days by DAPI staining; type: functional, cell-based; conditions: Sus scrofa; summary of the method: as §3
LLC-PK1 [8] = test: Induction of apoptosis in pig LLC-PK1 cells upto 9 mM after 2 days by DAPI staining; type: functional, cell-based; conditions: Sus scrofa; summary of the method: as §2
LLC-PK1 [9] = test: Induction of apoptosis in pig LLC-PK1 cells at 6 mM after 3 days by DAPI staining; type: functional, cell-based; conditions: Sus scrofa; summary of the method: as §3
LLC-PK1 [10] = test: Induction of necrosis in pig LLC-PK1 cells assessed as lactate dehydrogenase release; type: functional, cell-based; conditions: Sus scrofa
LLC-PK1 [11] = test: Induction of apoptosis in pig LLC-PK1 cells at 6 mM after 1 day by DAPI staining; type: functional, cell-based; conditions: Sus scrofa; summary of the method: as §3
LLC-PK1 [12] = test: Induction of apoptosis in pig LLC-PK1 cells at 0.192 to 0.384 mM after 24 hrs electoporated in presence of compound; type: functional, cell-based; conditions: Sus scrofa; summary of the method: as §1

In the case of GENTAMICIN [listing 1 of 2 here], the Drug uptake (Homo sapiens) is reported as 8.56 µmol/kg.
With NC[C@@H]1O[C@H](O[C@H]2[C@@H](O)[C@H](O[C@@H]3[C@@H](O)[C@H](N)C[C@H](N)[C@H]3O[C@H]3O[C@H](CN)[C@@H](O)[C@H](O)[C@H]3N)O[C@@H]2CO)[C@H](N)[C@@H](O)[C@@H]1O the Activity (LLC-PK1 [1]) was “Active”.
In the case of GENTAMICIN [listing 2 of 2 here], the Activity (LLC-PK1 [2]) is reported as “Dose-dependent effect”, the Activity (LLC-PK1 [3]) is reported as “tde” and the Activity (LLC-PK1 [4]) is reported as “Active”. For the same compound, the Activity (LLC-PK1 [5]) was “Active” and the Activity (LLC-PK1 [6]) was “Active”.
For NCC[C@H](O)C(=O)N[C@@H]1C[C@H](N)[C@@H](O[C@H]2O[C@H](CN)[C@@H](O)[C@H](O)[C@H]2O)[C@H](O)[C@H]1O[C@H]1O[C@H](CO)[C@@H](O)[C@H](N)[C@H]1O [AMIKACIN], the Activity (LLC-PK1 [7]) was “inactive”, the Activity (LLC-PK1 [8]) was “inactive” and the Activity (LLC-PK1 [9]) was “Active”. For the same compound, the Activity (LLC-PK1 [10]) was “inactive”, the Activity (LLC-PK1 [11]) was “inactive” and the Drug uptake (Homo sapiens) was 25.6 µmol/kg.
With CN[C@@H]1[C@@H](O)[C@@H](O[C@@H]2[C@@H](O)[C@H](O[C@H]3O[C@H](CN)[C@@H](O)[C@H](O)[C@H]3O)[C@@H](N)C[C@H]2NC(=O)[C@@H](O)CN)OC[C@]1(C)O the Activity (LLC-PK1 [12]) was “Active”.
